Test results as given in ChEMBL document CHEMBL2375318, “Design, synthesis and antimicrobial activity of novel benzothiazole analogs” (Eur J Med Chem, 2013).
Converted amounts (≈) assume the structure as drawn.

Columns and labels:
Enterococcus faecalis = assay: Antimicrobial activity against Enterococcus faecalis clinical isolate after 18 to 24 hrs by micro-dilution method; format: functional
Klebsiella pneumoniae = assay: Antimicrobial activity against Klebsiella pneumoniae clinical isolate after 18 to 24 hrs by micro-dilution method; format: functional
Candida albicans [1] = assay: Antifungal activity against Candida albicans ATCC 90028 after 18 to 24 hrs by micro-dilution metho; format: functional
Summary of the method: (§1)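 Broth micro-dilution MIC, fungi. Fresh broth cultures were made in normal saline. Compounds were serially diluted in microtiter plates across 8 concentrations, 100 down to 0.78. Standardized inoculum was 1–2 × 10^7 cfu/ml. Medium was Sabouraud dextrose pH 7.3 ± 0.2. Plates were incubated aerobically at 37 °C for 18–24 h. MIC is the lowest concentration with no visible growth or turbidity versus control. Fluconazole was the reference.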

Escherichia coli = assay: Antimicrobial activity against Escherichia coli ATCC 35218 after 18 to 24 hrs by micro-dilution method; format: functional
Pseudomonas aeruginosa = assay: Antimicrobial activity against Pseudomonas aeruginosa ATCC 27893 after 18 to 24 hrs by micro-dilution method; format: functional
Pichia kudriavzevii = assay: Antifungal activity against Candida krusei ATCC 6258 after 18 to 24 hrs by micro-dilution method; format: functional; summary of the method: as §1
[2] = Cytotoxicity against human RBC assessed as hemolytic activity at 100 uM after 1 hr by spectophotometry; format: cell-based, Erythrocyte; details: red blood cells (RBC), read-out: Activity
Summary of the method: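 Hemolysis, fresh human blood. RBCs were washed three times in PBS (spun 3000 rpm, 7 min, room temperature) and adjusted to 5×10^8 cells/ml. Cell suspension was added to buffer holding 100 μM compound in 1% v/v DMSO/PBS. Controls were 1% DMSO/PBS and sterile water. Samples were shaken at 37 °C for 1 h, spun at 1300 rpm for 5 min, and supernatant absorbance read at 540 nm.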

Aspergillus niger = assay: Antimicrobial activity against Aspergillus niger clinical isolate after 18 to 24 hrs by micro-dilution method; format: functional; summary of the method: as §1
Cryptococcus neoformans = assay: Antifungal activity against Cryptococcus neoformans clinical isolate after 18 to 24 hrs by micro-dilution method; format: functional; summary of the method: as §1
Shigella boydii = assay: Antimicrobial activity against Shigella boydii clinical isolate after 18 to 24 hrs by micro-dilution method; format: functional
Aspergillus fumigatus = assay: Antimicrobial activity against Aspergillus fumigatus clinical isolate after 18 to 24 hrs by micro-dilution method; format: functional; summary of the method: as §1
Candida tropicalis = assay: Antifungal activity against Candida tropicalis ATCC 750 after 18 to 24 hrs by micro-dilution method; format: functional; summary of the method: as §1
Candida albicans [3] = assay: Antifungal activity against Candida albicans clinical isolate after 18 to 24 hrs by micro-dilution method; format: functional; summary of the method: as §1
Staphylococcus aureus = assay: Antimicrobial activity against Staphylococcus aureus ATCC 25323 after 18 to 24 hrs by micro-dilution method; format: functional
Salmonella typhi = assay: Antimicrobial activity against Salmonella typhi MTCC 3216 after 18 to 24 hrs by micro-dilution method; format: functional, Salmonella enterica subsp. enterica serovar Typhi; details: Salmonella enterica
Summary of the method: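 Broth microdilution with twofold serial dilutions from 100 down to 0.78, eight concentrations. Fresh cultures were made up in normal saline, and 0.1 ml of standardized inoculum (1–2 × 10^7 cfu/ml) was added per well. Plates were incubated aerobically at 37 °C for 18–24 h on Mueller-Hinton agar/Luria broth. MIC was the lowest concentration with no visible turbidity compared with the control.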

SMILES	MIC (Enterococcus faecalis)	MIC (Klebsiella pneumoniae)	MIC (Candida albicans [1])	MIC (Escherichia coli)	MIC (Pseudomonas aeruginosa)	MIC (Pichia kudriavzevii)	hemolysis at 1 h, 100 µM [2]	MIC (Aspergillus niger)	MIC (Cryptococcus neoformans)	MIC (Shigella boydii)	MIC (Aspergillus fumigatus)	MIC (Candida tropicalis)	MIC (Candida albicans [3])	MIC (Staphylococcus aureus)	MIC (Salmonella typhi)
Brc1ccc(-n2cc(CN(Cc3cn(-c4ccc(Br)cc4)nn3)c3nc4ccccc4s3)nn2)cc1	> 100 µg/mL	> 100 µg/mL	6.25 µg/mL (≈ 10 µM)	> 100 µg/mL	> 100 µg/mL	6.25 µg/mL (≈ 10 µM)	12.4%	3.12 µg/mL (≈ 5.01 µM)	1.56 µg/mL (≈ 2.51 µM)	> 100 µg/mL	3.12 µg/mL (≈ 5.01 µM)	6.25 µg/mL (≈ 10 µM)	12.5 µg/mL (≈ 20.1 µM)	> 100 µg/mL	> 100 µg/mL
Clc1ccc(-n2cc(CN(Cc3cn(-c4ccc(Cl)cc4Cl)nn3)c3nc4ccccc4s3)nn2)c(Cl)c1	50 µg/mL (≈ 83 µM)	> 100 µg/mL	6.25 µg/mL (≈ 10.4 µM)	50 µg/mL (≈ 83 µM)	> 100 µg/mL	6.25 µg/mL (≈ 10.4 µM)	4.54%	1.56 µg/mL (≈ 2.59 µM)	3.12 µg/mL (≈ 5.18 µM)	> 100 µg/mL	1.56 µg/mL (≈ 2.59 µM)	12.5 µg/mL (≈ 20.8 µM)	12.5 µg/mL (≈ 20.8 µM)	50 µg/mL (≈ 83 µM)	> 100 µg/mL
COc1cccc(-n2cc(CN(Cc3cn(-c4cccc(OC)c4)nn3)c3nc4ccccc4s3)nn2)c1	> 100 µg/mL	> 100 µg/mL	6.25 µg/mL (≈ 11.9 µM)	50 µg/mL (≈ 95.3 µM)	> 100 µg/mL	6.25 µg/mL (≈ 11.9 µM)	7.54%	3.12 µg/mL (≈ 5.95 µM)	1.56 µg/mL (≈ 2.97 µM)	> 100 µg/mL	3.12 µg/mL (≈ 5.95 µM)	12.5 µg/mL (≈ 23.8 µM)	25 µg/mL (≈ 47.7 µM)	100 µg/mL (≈ 191 µM)	> 100 µg/mL
